# GalR3 antagonist = blocks the human galanin receptor 3. O60755. HEK293 GalR3-CNG cAMP membrane potential fluorescence; galR3 body fused to GalR1 C-terminus. inhibition, % at 3 µM. 360,000 tested, 0.44% active;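 active = inhibition above the screen-wide average plus 3 SD, cut at about 13% in these data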;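 note: forskolin and galanin both at EC90 stimulate the cells; cAMP rise reported by CNG channel membrane potential dye signal; 0% = forskolin plus galanin with DMSO and 100% = forskolin alone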
# Target sequence (O60755 1-299 limits assumed): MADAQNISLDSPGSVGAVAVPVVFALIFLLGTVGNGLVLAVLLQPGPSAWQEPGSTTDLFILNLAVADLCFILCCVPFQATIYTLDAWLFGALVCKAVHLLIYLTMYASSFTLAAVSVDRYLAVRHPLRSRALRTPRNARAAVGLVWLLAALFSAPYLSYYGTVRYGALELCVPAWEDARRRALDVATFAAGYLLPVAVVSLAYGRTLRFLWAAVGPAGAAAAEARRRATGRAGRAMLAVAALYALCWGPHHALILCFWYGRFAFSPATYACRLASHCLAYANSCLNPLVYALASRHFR
# FXN GAA850 act = activators of GAA850 frataxin (FXN) promoter; activation, % at 6 µM; 360,000 tested, 0.56% active; AID 540364; HEK293 lucGAA850 FXN promoter luciferase reporter, 24 h; percent of 10 µM SAHA response;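 active = activation above the average of all compounds screened plus 3 SD, cutoff fixed separately per campaign, cut at about 7.5% in these data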;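 note: 0% = DMSO wells and 100% = 10 µM SAHA wells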
# NR2E3 ag-1 = NR2E3 (human) agonism; Q9Y5X4; GST-NR2E3/biotin-RetCOR TR-FRET, 1536-well; inhibition of corepressor binding, % at 4.78 µM; 320,000 tested, 0.12% active; AID 2300;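 active = percent inhibition above the cutoff of mean plus 3 SD of all tested compounds, set per screening campaign, cut at about 20% in these data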;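 note: 0% = DMSO wells and 100% = biotin wells as full block of FRET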
# Target sequence (Q9Y5X4 whole entry, looked up): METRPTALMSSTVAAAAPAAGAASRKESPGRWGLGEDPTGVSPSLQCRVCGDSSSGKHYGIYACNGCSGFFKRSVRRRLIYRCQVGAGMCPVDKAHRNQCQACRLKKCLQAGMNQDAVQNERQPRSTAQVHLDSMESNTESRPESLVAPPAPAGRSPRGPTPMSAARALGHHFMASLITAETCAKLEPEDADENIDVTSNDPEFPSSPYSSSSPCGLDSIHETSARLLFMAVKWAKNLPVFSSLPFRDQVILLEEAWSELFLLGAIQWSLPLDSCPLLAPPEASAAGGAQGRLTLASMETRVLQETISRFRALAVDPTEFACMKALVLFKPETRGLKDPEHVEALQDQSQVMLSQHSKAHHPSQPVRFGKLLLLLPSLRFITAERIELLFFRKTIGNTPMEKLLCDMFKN
#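 System: GST-tagged NR2E3 plus biotinylated RetCOR corepressor; Amount: 1.35 nM GST-tagged NR2E3 final; Dosing: single nominal compound dose of 4.8 µM; Schedule: 5 h incubation at 4 °C; Technique: TR-FRET with europium anti-GST and streptavidin-D2, 340 nm excitation; Controls: biotin wells as high control, 0.6% DMSO wells as low control.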
# NR2E3 ag-2 = human photoreceptor-specific nuclear receptor agonism; Q9Y5X4; CHO-S Gal4-NCOR/VP16-NR2E3 two-hybrid, luciferase; inhibition of corepressor binding, % at 3.98 µM; 360,000 tested, 0.35% active;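 active = inhibition above the mean of all tested compounds plus 3 SD, cut at about 70% in these data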;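 note: 0% = DMSO with NR2E3 transfected cells and 100% = cells lacking NR2E3 construct; higher means lower luciferase signal from less NR2E3 corepressor binding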
# HIV Env fusion = blocks HIV Env-driven cell-cell fusion. inhibition, % at 12.3 µM. HeLa-JRFL Env/CEM21 cell fusion, luciferase. 360,000 tested, 1.1% active;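 active = mean replicate inhibition score of at least 50 and every replicate individually at or above 50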;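 note: 0% = plate neutral controls and 100% = maraviroc near 300 nM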
# V-ATPase pHluor = regulators of yeast V-ATPase proton transport. S. cerevisiae, pHLuorin cytosolic pH fluorescence. response, % at 10 µM. 350,000 tested, 0.37% active; in the data active = response mostly above about 7.3%, no sharp cut-off; inactive = mostly below about 5.4%; note: actives read high
# NR2E3 ag confirm = NR2E3 agonism confirmed in two-hybrid assay; shares compounds with NR2E3 ag-2; CHO-S mammalian two-hybrid NR2E3-NCOR, luciferase luminescence; inhibition, % at 3.98 µM; 2,300 tested, 51% active;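 active = average inhibition above a cutoff equal to the mean inhibition of all tested compounds plus one SD, cut at about 70% in these data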;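 note: 0% = DMSO in NR2E3 cells and 100% = DMSO in cells lacking NR2E3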
# VP16 counter = GAL4-VP16 reporter inhibition in NR2E3 agonist counterscreen. CHO-S GAL4-VP16 luciferase reporter, luminescence. shares compounds with NR2E3 ag-2. inhibition, % at 3.98 µM. AID 624379. 2,300 tested, 29% active;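 active = mean inhibition above a cutoff equal to the average over all tested compounds plus one standard deviation, cut at about 70% in these data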;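 note: luciferase from a UAS reporter driven by GAL4-VP16 transactivation; 0% = DMSO with VP16-transfected cells and 100% = DMSO with cells lacking VP16; higher means less reporter light so more repression of VP16 activity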
# * = called active by the depositor; nt = no result given; [ ] = another dose, or the depositor's remark. Compounds with a hit are over-represented: about 2.2% of the library has one in this group of screens.
SMILES,GalR3 antagonist,FXN GAA850 act,NR2E3 ag-1,NR2E3 ag-2,HIV Env fusion,V-ATPase pHluor,NR2E3 ag confirm,VP16 counter
O=C(Nc1ccccc1)Nc1ccc2c(c1)[C@@H]1C[C@H](CC(=O)N3CCCCC3)O[C@H](CO)[C@@H]1O2,nt,nt,nt,nt,-9.7[16.7 µM],nt,nt,nt
COc1cccc(CN(C)C(=O)c2cccc(S(=O)(=O)N3CCN(c4ccccc4)CC3)c2)c1OC,-0.6,-0.1,nt,55.1,nt,1.0,81.2*,58.3
CC(=O)Nc1ccc(SCC(=O)c2cc(C)n(-c3ccccc3)c2C)cc1,-0.1,-8.3,-0.4,55.5,-38.2,0.1,64.1,-7.9
CCCN(C)C[C@H]1Oc2ncc(C#CC3CC3)cc2C(=O)N([C@H](C)CO)C[C@H]1C,nt,nt,nt,nt,10.6[16.7 µM],nt,nt,nt
O=C(NCc1cccnc1)/C(=C\c1ccc(-c2ccc(Br)cc2)o1)S(=O)(=O)c1ccccc1,0.2,-7.7,3.7,93.4*,nt,0.1,43.2,11.0
C[C@H](CO)N1C[C@H](C)[C@@H](CN(C)C(=O)C2CCCCC2)Oc2ncc(-c3ccccc3)cc2C1=O,nt,nt,nt,nt,32.5[16.7 µM],nt,nt,nt
c1ccc2c(c1)CCN(c1ncnc3c1[nH]c1ccccc13)C2,7.8,-5.0,2.4,88.7*,87.3*,4.0,94.8*,88.4*
CCn1cc([N+](=O)[O-])c(C(=O)N2N=C(c3ccc(O)c(OC)c3)CC2c2ccccc2O)n1 (stereo not given),-0.7,2.4,-0.3,3.8,-0.3,-3.0,nt,nt
CNC[C@H]1Oc2c(NC(=O)Nc3c(C)noc3C)cccc2C(=O)N([C@H](C)CO)C[C@@H]1C,nt,nt,nt,nt,24.0[16.7 µM],nt,nt,nt
O=C(C[C@@H]1C[C@@H]2c3cc(NS(=O)(=O)c4ccc(F)cc4)ccc3O[C@@H]2[C@@H](CO)O1)NC1CCCC1,nt,nt,nt,nt,-13.2[16.7 µM],nt,nt,nt
Cc1noc(C)c1NC(=O)Nc1ccc2c(c1)CC(=O)N([C@@H](C)CO)C[C@H](C)[C@@H](CN(C)S(C)(=O)=O)O2,nt,nt,nt,nt,9.1[16.7 µM],nt,nt,nt
Cc1cccnc1Nc1nc(-c2ccccn2)cs1,-6.9,-18.1,3.6,77.2*,nt,3.2,99.8*,2.5
N#C[C@@H]1[C@@H](c2ccc(-c3cccc(F)c3)cc2)[C@H](CO)N1C(=O)NC1CCCC1,nt,nt,nt,nt,2.6[16.7 µM],nt,nt,nt
C[C@H](O)C#Cc1cnc2c(c1)C(=O)N([C@@H](C)CO)C[C@@H](C)[C@@H](CN(C)C(=O)Cc1ccncc1)O2,nt,nt,nt,nt,-16.2[16.7 µM],nt,nt,nt
CCN(CC)S(=O)(=O)c1cc(NC(=O)CNc2cccc(S(=O)(=O)N3CCCC3)c2)ccc1C,nt,-6.0,1.8,69.8,nt,-2.2,61.1,52.6
CCCC(=O)N1CCCC1(C)C(=O)Nc1ccc2cn[nH]c2c1 (stereo not given),-2.3,3.6,nt,5.1,-4.6,nt,nt,nt
Cc1nc(NCCc2ccc(S(N)(=O)=O)cc2)c2c(C)c(C)sc2n1,-8.7,-0.6,-3.4,66.5,45.9,-3.0,72.9*,65.1
COc1ccc(CN(C)C[C@H]2Oc3ccc(NS(=O)(=O)c4ccc(OC)cc4)cc3C(=O)N([C@H](C)CO)C[C@H]2C)cc1,nt,nt,nt,nt,5.3[16.7 µM],nt,nt,nt
COc1ccc(S(=O)(=O)N2CCOC2CNC(=O)C(=O)NCCc2ccccc2OC)cc1C (stereo not given),nt,-0.6,4.4,-9.4,nt,-3.5,nt,nt
COc1ccc(S(=O)(=O)N(C)C[C@@H]2Oc3c(NC(=O)Nc4c(C)noc4C)cccc3C(=O)N([C@@H](C)CO)C[C@@H]2C)cc1,nt,nt,nt,nt,-20.6[16.7 µM],nt,nt,nt
CNC(=O)C[C@@H]1CC[C@H]2[C@H](COc3ccc(NC(=O)Nc4ccccc4OC)cc3C(=O)N2C)O1,nt,nt,nt,nt,-7.9[16.7 µM],nt,nt,nt
C[C@H]1CN([C@@H](C)CO)S(=O)(=O)c2ccc(C3=CCCC3)cc2O[C@@H]1CN(C)CC1CCOCC1,nt,nt,nt,nt,7.3[16.7 µM],nt,nt,nt
CCOc1ccc(CCNC(=O)CCC(=O)c2cccs2)cc1OCC,-6.4,-1.1,nt,-25.7,-24.7,-2.7,nt,nt
COc1ccc(S(=O)(=O)N(C)C[C@H]2Oc3ccc(NS(=O)(=O)c4ccc(Cl)cc4)cc3CC(=O)N([C@@H](C)CO)C[C@H]2C)cc1,nt,nt,nt,nt,-6.0[16.7 µM],nt,nt,nt
O=C(Oc1ccnc2cc(Cl)ccc12)N1CCCCCC1,-2.4,-2.2,-3.8,59.8,nt,5.3,34.8,32.2
SMILES,GalR3 antagonist,FXN GAA850 act,NR2E3 ag-1,NR2E3 ag-2,HIV Env fusion,V-ATPase pHluor,NR2E3 ag confirm,VP16 counter
Cn1c(=O)n(C)c2cc(NS(=O)(=O)c3ccc4c(c3)CCCC4)ccc21,10.7,0.7,1.4,65.6,-9.9,5.6,85.0*,67.8
O=C(C1CCC1)N1CCc2cc(S(=O)(=O)NCCN3CCN(c4ccccc4F)CC3)ccc21,-1.2,0.4,5.9,61.5,nt,3.6,69.9,55.4
CCOC(=O)c1c(C)nc2c(C)cccn12,-2.5,1.4,1.8,4.6,nt,0.9,nt,nt
Cc1noc(C)c1NC(=O)N(C)C[C@@H]1OCCCC[C@H](C)Oc2ccc(NC(=O)Nc3ccc4c(c3)OCO4)cc2C(=O)N([C@H](C)CO)C[C@@H]1C,nt,nt,nt,nt,-9.5[16.7 µM],nt,nt,nt
CCCCc1ccc(S(=O)(=O)N/N=C(/C)c2ccncc2)cc1,-6.4,1.3,-1.0,86.2*,nt,2.5,50.5,66.7
CC1(C(=O)Nc2ccc3[nH]ncc3c2)CCN1C(=O)Cc1ccc(-c2ccccc2)cc1 (stereo not given),-5.8,-1.1,nt,52.6,-2.4,nt,77.7*,64.6
C[C@@H]1CN([C@@H](C)CO)C(=O)Cc2cc(NC(=O)Nc3ccc(F)cc3)ccc2O[C@@H]1CN(C)CC1CCCCC1,nt,nt,nt,nt,1.6[16.7 µM],nt,nt,nt
O=S(=O)(Nc1ccccc1)N1CCCCC1,-2.7,0.9,nt,-14.8,-16.0,-1.3,nt,nt
O=C(NC(=S)N1CCN(c2nc(-c3ccccc3)cs2)CC1)c1cncc(Br)c1,-6.3,1.0,-0.1,61.7,24.5,-2.8,40.2,38.7
COc1ccc(CN(C)C[C@@H]2Oc3ccc(NC(=O)Cc4cn(C)c5ccccc45)cc3CC(=O)N([C@H](C)CO)C[C@@H]2C)cc1,nt,nt,nt,nt,2.0[16.7 µM],nt,nt,nt
COc1ccc(NC(=O)Nc2ccc3c(c2)C(=O)N([C@H](C)CO)C[C@H](C)[C@@H](CN(C)C(=O)Nc2ccc(OC)cc2)OCCCC[C@@H](C)O3)cc1,nt,nt,nt,nt,5.5[16.7 µM],nt,nt,nt
Cc1nnsc1C(=O)NC1CCCc2c1cnn2-c1ccccc1F (stereo not given),2.8,-2.7,4.0,82.8*,47.3,2.4,86.0*,69.1
CC(C)NC(=O)Nc1ccc2c(c1)C(=O)N([C@H](C)CO)C[C@H](C)[C@H](CN(C)CC1CCCCC1)OCCCC[C@@H](C)O2,nt,nt,nt,nt,-4.6[16.7 µM],nt,nt,nt
O=C(c1ccc2c3c(cccc13)CC2)C1CCCN(Cc2cccnc2)C1 (stereo not given),7.0,3.3,0.6,-12.8,26.6,4.0,nt,nt
Cc1ccc(S(=O)(=O)Nc2ccc3c(c2)C(=O)N([C@H](C)CO)C[C@H](C)[C@@H](CN(C)C(=O)Nc2c(C)noc2C)OCCCC[C@@H](C)O3)cc1,nt,nt,nt,nt,-3.4[16.7 µM],nt,nt,nt

# Compound activity (PubChem BioAssay)
